The target of one assay is T1, YKL-39 (Homo sapiens, UniProt Q15782).
T1 sequence (Q15782 27-390): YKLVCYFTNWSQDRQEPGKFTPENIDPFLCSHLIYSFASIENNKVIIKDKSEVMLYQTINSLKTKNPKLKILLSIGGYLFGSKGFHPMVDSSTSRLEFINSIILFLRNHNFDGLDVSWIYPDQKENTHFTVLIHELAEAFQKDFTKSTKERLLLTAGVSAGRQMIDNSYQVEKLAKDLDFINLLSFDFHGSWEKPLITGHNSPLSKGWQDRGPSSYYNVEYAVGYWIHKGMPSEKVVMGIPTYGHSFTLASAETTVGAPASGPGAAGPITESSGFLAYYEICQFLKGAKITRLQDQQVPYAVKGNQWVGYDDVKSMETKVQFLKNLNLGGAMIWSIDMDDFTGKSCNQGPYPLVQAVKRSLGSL
Kind of assay: Glycan array screen. Type of assay: binding. As to conditions: AlexaFluor 488-labelled YKL-39, array of 264 glycans. Summed up: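 Amino-linked natural and synthetic glycans were printed on modified glass slides, six replicates each. Dye-labelled protein was applied for 1 h at room temperature. Slides were spun dry and scanned at ex 495/em 520 nm. Means ± S.D. of four observations.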

The subject of the next assay is hAMCase. The note with it: cited from earlier work.
For assay [1], the target named is T2, YKL-39 S143D/I145E active mutant (Homo sapiens, UniProt Q15782, I145E/S143D).
T2 sequence (Q15782 27-390 S143D/I145E): T1 sequence (Q15782 27-390) with S117D, I119E
As to the kind of experiment: Chitinase activity assay, steady-state kinetics and inhibition. Type of assay: biochemical. In a few lines:
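S143D/I145E mutant was secreted from methanol-induced Pichia pastoris GS115 and purified by CM-Sepharose and size exclusion. 20 nM enzyme with 4MU-(GlcNAc)3 in 0.2 M Na2HPO4/0.1 M citric acid pH 5.5, 60 min at 37°C. Quenched with 3 M glycine/NaOH pH 10; read at ex 360/em 460 nm. Triplicates, no-enzyme blank subtracted. Kinetic parameters from curve fit over three independent experiments; Ki by non-linear regression.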

The target in assay [2] is hCHT (human chitotriosidase) (Homo sapiens, UniProt Q13231). As to the kind of experiment: Chitinase activity assay, steady-state kinetics. The assay is classed as biochemical. Summed up:
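Human chitotriosidase at 2 nM final with fluorigenic 4MU-(GlcNAc)3 in 0.2 M Na2HPO4/0.1 M citric acid pH 5.5, incubated 60 min at 37°C. Quenched with 3 M glycine/NaOH pH 10; 4MU product read at ex 360/em 460 nm. Reactions run in triplicate, with no-enzyme readings subtracted. Km and kcat from steady-state fit, means ± S.E.M. of three independent experiments.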

Numbering of substitutions follows the chain as printed.

Data on five compounds can be found in publication PMC3513709 (The Biochemical journal, 2012).

In general, kcat refers to the number of substrate molecules converted per active site and unit of time at saturation. In general, Km refers to the substrate concentration at which the rate is half of its maximum. By Ki is commonly meant a dissociation constant, usually derived from enzyme kinetics or from competition with a known ligand. A higher Ki goes with a looser hold on the target.

Chain of hCHT (human chitotriosidase) (Q13231 22-466): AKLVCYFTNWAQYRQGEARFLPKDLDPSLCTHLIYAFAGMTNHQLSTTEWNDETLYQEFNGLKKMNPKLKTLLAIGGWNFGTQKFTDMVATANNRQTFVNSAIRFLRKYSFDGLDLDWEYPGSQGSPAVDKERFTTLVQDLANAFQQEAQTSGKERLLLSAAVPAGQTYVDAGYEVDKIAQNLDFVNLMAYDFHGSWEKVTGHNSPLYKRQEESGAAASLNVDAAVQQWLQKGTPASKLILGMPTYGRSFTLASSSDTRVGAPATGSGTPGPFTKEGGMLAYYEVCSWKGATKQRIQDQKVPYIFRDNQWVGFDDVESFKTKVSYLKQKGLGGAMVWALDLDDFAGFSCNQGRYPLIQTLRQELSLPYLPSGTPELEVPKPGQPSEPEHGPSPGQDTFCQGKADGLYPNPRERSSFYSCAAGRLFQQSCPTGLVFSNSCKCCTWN

Regarding `CC(=O)N[C@H]1[C@H](O[C@H]2[C@H](O)[C@@H](NC(C)=O)[C@H](O[C@H]3[C@H](O)[C@@H](NC(C)=O)C(O)O[C@@H]3CO)O[C@@H]2CO)O[C@H](CO)[C@@H](O[C@@H]2O[C@H](CO)[C@@H](O[C@@H]3O[C@H](CO)[C@@H](O[C@@H]4O[C@H](CO)[C@@H](O)[C@H](O)[C@H]4NC(C)=O)[C@H](O)[C@H]3NC(C)=O)[C@H](O)[C@H]2NC(C)=O)[C@@H]1O` (stereo partly drawn) [(GlcNAc)6, chitohexaose], on YKL-39, the “binding to YKL-39 in glycan array (relative fluorescence)” value is on record as “strongest binders”.

With `Cn1cnc2c1c(=O)n(CCCn1c(=O)c3[nH]cnc3n(C)c1=O)c(=O)n2C` [bisdionin F], in the assay with hAMCase, the “activity against hAMCase” value is reported as “submicromolar” and the “selectivity for hAMCase over hCHT” value is “selectivity over hCHT”.

(GlcNAc)5: on YKL-39, the “binding to YKL-39 in glycan array (relative fluorescence)” value is “strongest binders”.

Consider `CC(=O)N[C@H]1[C@H](Oc2ccc3c(C)cc(=O)oc3c2)O[C@H](CO)[C@@H](O[C@@H]2O[C@H](CO)[C@@H](O[C@@H]3O[C@H](CO)[C@@H](O)[C@H](O)[C@H]3NC(C)=O)[C@H](O)[C@H]2NC(C)=O)[C@@H]1O` [4MU-(GlcNAc)3, 4-methylumbelliferyl-β-D-N,N′,N′’-triacetylchitotriose], for which the kcat in assay [1] (YKL-39 S143D/I145E, fluorigenic pseudosubstrate, pH 5.5, 37°C) turned out to be 0.02 ± 0.0002 s⁻¹; in assay [2] (fluorigenic pseudosubstrate, pH 5.5, 37°C), 15.7 ± 0.3 s⁻¹. The Michaelis constant (Km) in assay [1] (read-out: Michaelis constant (Km), YKL-39 S143D/I145E, fluorigenic pseudosubstrate, pH 5.5, 37°C) stood at 9 ± 1 µM; in assay [2] (read-out: Michaelis constant (Km), fluorigenic pseudosubstrate, pH 5.5, 37°C), 53 ± 3 µM.

The compound `CCc1nc2c([nH]1)c(=O)n(CCCn1c(=O)c3c(ncn3C)n(C)c1=O)c(=O)n2C` [bisdionin G, 1-{3-[3,7-dimethyl-2,6-dioxo-2,3-dihydro-6H-purin-1(7H)-yl]propyl}-8-ethyl-3-methyl-1H-purine-2,6(3H, 7H)-dione] yielded a Ki in assay [1] of 120 ± 2 µM.
